# Source: ChEMBL document CHEMBL5058577, “EUbOPEN Chemogenomics Library 2 (Multiplex)” (2022)
# “And” between values parts separate entries of the source, which are not always exact repeats. Identical values can stand only once.
# Test system: HEK-293T
# Test: Multiplex assay against HEK293T
# Format: toxicity, cell-based
# Settings: human
# How it was run: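 Live cells were stained at seeding with Hoechst33342, BioTracker Green Microtubule Cytoskeleton Dye, MitoTracker Red and Annexin V Alexa Fluor 680. Following compound addition, they were imaged on a CQ1 microscope at 37°C and 5% CO2 and gated by CellPathfinder machine learning into Hoechst high-intensity objects or normal cells, with normal cells split into healthy, pyknosed or fragmented nuclei and pyknosed cells into mitotic or apoptotic. Tubulin, mitochondrial-mass and membrane-permeability phenotypes are per cents of healthy-nucleus cells.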
# [1] = 12 h, 1 µM, compound concentration 1 uM, replicate 1
# [2] = 12 h, 1 µM, compound concentration 1 uM, replicate 2
# [3] = 12 h, 10 µM, compound concentration 10 uM, replicate 1
# [4] = 12 h, 10 µM, compound concentration 10 uM, replicate 2
# [5] = 24 h, 1 µM, compound concentration 1 uM, replicate 1
# [6] = 24 h, 1 µM, compound concentration 1 uM, replicate 2
# [7] = 24 h, 10 µM, compound concentration 10 uM, replicate 1
# [8] = 24 h, 10 µM, compound concentration 10 uM, replicate 2
# [9] = 48 h, 1 µM, compound concentration 1 uM, replicate 1
# [10] = 48 h, 1 µM, compound concentration 1 uM, replicate 2
# [11] = 48 h, 10 µM, compound concentration 10 uM, replicate 1
# [12] = 48 h, 10 µM, compound concentration 10 uM, replicate 2
smiles,measurement,setting,value
O=C(O)c1cc2ccccc2c(Cc2c(O)c(C(=O)O)cc3ccccc23)c1O [PAMOIC ACID],Population Apoptotic (%),[1],30%
same,Population Fragmented Nuclei (%),[1],9%
same,Population Healthy Nuclei (%),[1],77%
same,Population Hoechst High Intensity Objects (%),[1],7%
same,Population Membrane Permeable-Phenotype (%),[1],0%
same,Population Mitochondria Different-Phenotype (%),[1],38%
same,Population Mitotic Cells (%),[1],69%
same,Population Normal (%),[1],92%
same,Population Pyknosed Nuclei (%),[1],12%
same,Population Tubulin-Different-Phenotype (%),[1],23%
same,Total Cell Count,[1],432
same,Population Apoptotic (%),[2],58%
same,Population Fragmented Nuclei (%),[2],7%
same,Population Hoechst High Intensity Objects (%),[2],6%
same,Population Mitochondria Different-Phenotype (%),[2],60%
same,Population Mitotic Cells (%),[2],41%
same,Population Normal (%),[2],93%
same,Population Pyknosed Nuclei (%),[2],15%
same,Population Tubulin-Different-Phenotype (%),[2],21%
same,Total Cell Count,[2],303
same,Population Apoptotic (%),[3],34%
same,Population Fragmented Nuclei (%),[3],8%
same,Population Healthy Nuclei (%),[3],79%
same,Population Hoechst High Intensity Objects (%),[3],8%
same,Population Membrane Permeable-Phenotype (%),[3],0%
same,Population Mitochondria Different-Phenotype (%),[3],44%
same,Population Mitotic Cells (%),[3],65%
same,Population Normal (%),[3],91%
same,Population Pyknosed Nuclei (%),[3],12%
same,Population Tubulin-Different-Phenotype (%),[3],34%
same,Total Cell Count,[3],446
same,Population Apoptotic (%),[4],52%
same,Population Fragmented Nuclei (%),[4],4%
same,Population Healthy Nuclei (%),[4],81%
same,Population Mitochondria Different-Phenotype (%),[4],55%
same,Population Mitotic Cells (%),[4],47%
same,Population Pyknosed Nuclei (%),[4],13%
same,Population Tubulin-Different-Phenotype (%),[4],26%
same,Total Cell Count,[4],275
same,Population Apoptotic (%),[5],29%
same,Population Fragmented Nuclei (%),[5],8%
same,Population Healthy Nuclei (%),[5],78%
same,Population Hoechst High Intensity Objects (%),[5],6%
same,Population Membrane Permeable-Phenotype (%),[5],1%
same,Population Mitochondria Different-Phenotype (%),[5],22%
same,Population Mitotic Cells (%),[5],70%
same,Population Normal (%),[5],93%
same,Population Pyknosed Nuclei (%),[5],12%
same,Population Tubulin-Different-Phenotype (%),[5],16%
same,Total Cell Count,[5],559
same,Population Apoptotic (%),[6],40%
same,Population Fragmented Nuclei (%),[6],5%
same,Population Healthy Nuclei (%),[6],86%
same,Population Membrane Permeable-Phenotype (%),[6],0%
same,Population Mitochondria Different-Phenotype (%),[6],39%
same,Population Mitotic Cells (%),[6],59%
same,Population Pyknosed Nuclei (%),[6],7%
same,Total Cell Count,[6],378
same,Population Apoptotic (%),[7],29%
same,Population Fragmented Nuclei (%),[7],9%
same,Population Healthy Nuclei (%),[7],75%
same,Population Hoechst High Intensity Objects (%),[7],5%
same,Population Membrane Permeable-Phenotype (%),[7],0%
same,Population Mitochondria Different-Phenotype (%),[7],27%
same,Population Mitotic Cells (%),[7],70%
same,Population Normal (%),[7],94%
same,Population Pyknosed Nuclei (%),[7],14%
same,Population Tubulin-Different-Phenotype (%),[7],22%
same,Total Cell Count,[7],592
same,Population Apoptotic (%),[8],41%
same,Population Fragmented Nuclei (%),[8],5%
same,Population Healthy Nuclei (%),[8],79%
same,Population Hoechst High Intensity Objects (%),[8],7%
same,Population Mitochondria Different-Phenotype (%),[8],43%
same,Population Mitotic Cells (%),[8],58%
same,Population Normal (%),[8],92%
same,Population Pyknosed Nuclei (%),[8],15%
same,Population Tubulin-Different-Phenotype (%),[8],18%
same,Total Cell Count,[8],365
same,Population Apoptotic (%),[9],18%
same,Population Fragmented Nuclei (%),[9],11%
same,Population Healthy Nuclei (%),[9],81%
same,Population Hoechst High Intensity Objects (%),[9],2%
same,Population Membrane Permeable-Phenotype (%),[9],1%
same,Population Mitochondria Different-Phenotype (%),[9],13%
same,Population Mitotic Cells (%),[9],81%
same,Population Normal (%),[9],97%
same,Population Pyknosed Nuclei (%),[9],7%
same,Population Tubulin-Different-Phenotype (%),[9],10%
same,Total Cell Count,[9],998
same,Population Apoptotic (%),[10],48%
same,Population Fragmented Nuclei (%),[10],8%
same,Population Healthy Nuclei (%),[10],84%
same,Population Hoechst High Intensity Objects (%),[10],7%
same,Population Membrane Permeable-Phenotype (%),[10],0%
same,Population Mitochondria Different-Phenotype (%),[10],27%
same,Population Mitotic Cells (%),[10],51%
same,Population Normal (%),[10],92%
same,Population Pyknosed Nuclei (%),[10],6%
same,Population Tubulin-Different-Phenotype (%),[10],11%
same,Total Cell Count,[10],494
same,Population Apoptotic (%),[11],24%
same,Population Fragmented Nuclei (%),[11],13%
same,Population Healthy Nuclei (%),[11],79%
same,Population Hoechst High Intensity Objects (%),[11],3%
same,Population Membrane Permeable-Phenotype (%),[11],0%
same,Population Mitochondria Different-Phenotype (%),[11],18%
same,Population Mitotic Cells (%),[11],75%
same,Population Normal (%),[11],96%
same,Population Pyknosed Nuclei (%),[11],7%
same,Population Tubulin-Different-Phenotype (%),[11],10%
same,Total Cell Count,[11],879
same,Population Apoptotic (%),[12],36%
same,Population Fragmented Nuclei (%),[12],11%
same,Population Healthy Nuclei (%),[12],82%
same,Population Hoechst High Intensity Objects (%),[12],7%
same,Population Mitochondria Different-Phenotype (%),[12],27%
same,Population Mitotic Cells (%),[12],64%
same,Population Normal (%),[12],92%
same,Population Pyknosed Nuclei (%),[12],5%
same,Population Tubulin-Different-Phenotype (%),[12],12%
same,Total Cell Count,[12],517
CC(=O)O[C@H]1C(=O)[C@@]2(C)[C@H]([C@H](OC(=O)c3ccccc3)[C@]3(O)C[C@H](OC(=O)[C@H](O)[C@@H](NC(=O)c4ccccc4)c4ccccc4)C(C)=C1C3(C)C)[C@]1(OC(C)=O)CO[C@@H]1C[C@@H]2O [PACLITAXEL],Population Apoptotic (%),[3],41% and 51%
same,Population Fragmented Nuclei (%),[3],7% and 4%
same,Population Healthy Nuclei (%),[3],74% and 79%
same,Population Hoechst High Intensity Objects (%),[3],16% and 12%
same,Population Membrane Permeable-Phenotype (%),[3],0%
same,Population Mitochondria Different-Phenotype (%),[3],79% and 70%
same,Population Mitotic Cells (%),[3],58% and 48%
same,Population Normal (%),[3],83% and 87%
same,Population Pyknosed Nuclei (%),[3],17% and 15%
same,Population Tubulin-Different-Phenotype (%),[3],11% and 9%
same,Population Apoptotic (%),[4],56% and 47%
same,Population Fragmented Nuclei (%),[4],5% and 2%
same,Population Healthy Nuclei (%),[4],64% and 75%
same,Population Hoechst High Intensity Objects (%),[4],14%
same,Population Mitochondria Different-Phenotype (%),[4],84% and 85%
same,Population Mitotic Cells (%),[4],43% and 52%
same,Population Normal (%),[4],85%
same,Population Pyknosed Nuclei (%),[4],29% and 22%
same,Population Tubulin-Different-Phenotype (%),[4],16% and 17%
same,Population Apoptotic (%),[7],35% and 34%
same,Population Fragmented Nuclei (%),[7],10% and 9%
same,Population Healthy Nuclei (%),[7],70% and 73%
same,Population Hoechst High Intensity Objects (%),[7],16% and 14%
same,Population Membrane Permeable-Phenotype (%),[7],0%
same,Population Mitochondria Different-Phenotype (%),[7],72% and 68%
same,Population Mitotic Cells (%),[7],64% and 65%
same,Population Normal (%),[7],83% and 85%
same,Population Pyknosed Nuclei (%),[7],18% and 16%
same,Population Tubulin-Different-Phenotype (%),[7],8% and 7%
same,Population Apoptotic (%),[8],47% and 55%
same,Population Fragmented Nuclei (%),[8],8% and 7%
same,Population Healthy Nuclei (%),[8],75%
same,Population Hoechst High Intensity Objects (%),[8],15%
same,Population Mitochondria Different-Phenotype (%),[8],82% and 75%
same,Population Mitotic Cells (%),[8],52% and 44%
same,Population Normal (%),[8],84%
same,Population Pyknosed Nuclei (%),[8],17%
same,Population Tubulin-Different-Phenotype (%),[8],16% and 11%
same,Population Apoptotic (%),[11],29% and 38%
same,Population Fragmented Nuclei (%),[11],15% and 10%
same,Population Healthy Nuclei (%),[11],68% and 75%
same,Population Hoechst High Intensity Objects (%),[11],11% and 10%
same,Population Membrane Permeable-Phenotype (%),[11],0%
same,Population Mitochondria Different-Phenotype (%),[11],64% and 60%
same,Population Mitotic Cells (%),[11],70% and 62%
same,Population Normal (%),[11],88% and 89%
same,Population Pyknosed Nuclei (%),[11],15% and 14%
same,Population Tubulin-Different-Phenotype (%),[11],2% and 6%
same,Population Apoptotic (%),[12],69% and 57%
same,Population Fragmented Nuclei (%),[12],13%
same,Population Healthy Nuclei (%),[12],70% and 73%
same,Population Mitochondria Different-Phenotype (%),[12],70% and 68%
same,Population Mitotic Cells (%),[12],30% and 42%
same,Population Pyknosed Nuclei (%),[12],19% and 13%
same,Population Tubulin-Different-Phenotype (%),[12],11%
